Measurements taken from ChEMBL document CHEMBL1649165, “Activity profile in vitro of micafungin against Spanish clinical isolates of common and emerging species of yeasts and molds” (2009).
≈ marks a conversion by molar mass, not a printed value. *1 amine or outer side, *2 acyl side, *3 side chain or, on linkers, in order; H or OH if unused. Where a SMILES comes first, the peptide text is derived from it. Bridges are numbered along the chain shown (N, C = ends). [ ]: non-standard residue; d: D form. The star is where a group is joined. hTyr(3S-OH,4S-OH,3'-OSO3H) = N[C@H](C(=O)O)[C@H](O)[C@@H](O)c1ccc(O)c(OS(=O)(=O)O)c1; Orn(4R-OH,5R-OH) = O=C([C@H](C[C@@H](O)[C@@H](O)N[*:3])N[*:1])[*:2]; Pro(3S-OH,4S-Me) = C[C@H]1CN[C@H](C(=O)O)[C@H]1O; X1 = CCCCCOc1ccc(-c2cc(-c3ccc(C(=O)*)cc3)no2)cc1; Gln(3R-OH) = NC(=O)C[C@@H](O)[C@H](N)C(=O)O; Hyp = O=C(O)[C@@H]1C[C@@H](O)CN1

Legend:
Type in all cases: functional
[1] = Antimicrobial activity against Hormographiella aspergillata by broth microdilution method; conditions: Coprinopsis cinerea
Method in brief: (§1)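 Filamentous fungus clinical isolates tested by the AFST-EUCAST reference broth microdilution method for moulds. For echinocandins, the endpoint was the minimum effective concentration: the lowest drug concentration giving aberrant hyphal growth, read with an inverted microscope.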

Rhizopus arrhizus = test: Antimicrobial activity against Rhizopus oryzae by broth microdilution method; method in brief: as §1
Aspergillus sydowii = test: Antimicrobial activity against Aspergillus sydowii by broth microdilution method
Method in brief: (§2)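 Clinical mould isolates, tested by broth microdilution using the AFST-EUCAST reference method for filamentous fungi. For echinocandins, the endpoint was the minimum effective concentration: the lowest drug concentration giving aberrant hyphal growth, read with an inverted microscope.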

Trichosporon inkin = test: Antimicrobial activity against Trichosporon inkin by broth microdilution method
Method in brief: (§3)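 Nonfermentative yeast clinical isolates (Rhodotorula, Trichosporon) tested by broth microdilution. The EUCAST yeast recommendations were followed strictly, with one minor modification to improve growth. MIC was read as the endpoint.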

[2] = tested on: Cladophialophora bantiana; test: Antimicrobial activity against Cladophialophora bantiana by broth microdilution method; method in brief: as §2
Geotrichum candidum = test: Antimicrobial activity against Galactomyces geotrichum by broth microdilution method
Lichtheimia corymbifera = test: Antimicrobial activity against Mycocladus corymbiferus by broth microdilution method; method in brief: as §1
[3] = tested on: Meyerozyma guilliermondii; test: Antimicrobial activity against Candida guilliermondii by broth microdilution method
Method in brief: (§4)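 Clinical isolates from human patients, tested by broth microdilution using the AFST-EUCAST reference procedure for fermentative yeasts. The MIC was read per that reference method.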

Trichoderma = test: Antimicrobial activity against Trichoderma spp. by broth microdilution method; method in brief: as §1
Fusarium proliferatum = test: Antimicrobial activity against Fusarium proliferatum by broth microdilution method; method in brief: as §2
Trichosporon jirovecii = test: Antimicrobial activity against Trichosporon jirovecii by broth microdilution method; conditions: Cutaneotrichosporon jirovecii; method in brief: as §3
Phialemonium curvatum = test: Antimicrobial activity against Phialemonium curvatum by broth microdilution method; conditions: Thyridium curvatum; method in brief: as §1
Nakaseomyces glabratus = test: Antimicrobial activity against Candida glabrata by broth microdilution method; method in brief: as §4
Torulaspora delbrueckii = test: Antimicrobial activity against Candida coliculosa by broth microdilution method; method in brief: as §4
Penicillium = test: Antimicrobial activity against Penicillium spp. by broth microdilution method; method in brief: as §1
Candida metapsilosis = test: Antimicrobial activity against Candida metapsilosis by broth microdilution method; conditions: Lodderomyces metapsilosis; method in brief: as §4
Wickerhamomyces anomalus = test: Antimicrobial activity against Candida pelliculosa by broth microdilution method; conditions: Hansenula anomala; method in brief: as §4
Candida albicans = test: Antimicrobial activity against Candida albicans by broth microdilution method; method in brief: as §4
Pichia norvegensis = test: Antimicrobial activity against Candida norvegensis by broth microdilution method; method in brief: as §4
Aspergillus fumigatus = test: Antimicrobial activity against Aspergillus fumigatus by broth microdilution method; method in brief: as §2
Exophiala jeanselmei = test: Antimicrobial activity against Exophiala jeanselmei by broth microdilution method
Hortaea werneckii = test: Antimicrobial activity against Hortaea werneckii by broth microdilution method
[4] = tested on: Cryptococcus deneoformans; test: Antimicrobial activity against Cryptococcus neoformans var. neoformans by broth microdilution method
Method in brief: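 Clinical isolates of nonfermentative yeasts, tested by broth microdilution following EUCAST recommendations. The only change from that method was a minor modification to improve growth.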

Saccharomyces cerevisiae = test: Antimicrobial activity against Saccharomyces cerevisiae by broth microdilution method
Acremonium sp. = test: Antimicrobial activity against Acremonium sp.by broth microdilution method; method in brief: as §2
Aspergillus sclerotiorum = test: Antimicrobial activity against Aspergillus sclerotiorum by broth microdilution method; method in brief: as §2
Trichosporon domesticum = test: Antimicrobial activity against Trichosporon mycotoxinivorans by broth microdilution method; conditions: Apiotrichum domesticum
Method in brief: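 Spanish human clinical isolates were tested as nonfermentative yeasts by broth microdilution. The method strictly followed the EUCAST recommendations, with a minor modification to improve growth, and the read-out was the MIC.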

Kluyveromyces marxianus = test: Antimicrobial activity against Candida kefyr by broth microdilution method; method in brief: as §4
Scytalidium hyalinum = test: Antimicrobial activity against Scytalidium hyalinum by broth microdilution method; conditions: Neoscytalidium hyalinum; method in brief: as §1
Candida tropicalis = test: Antimicrobial activity against Candida tropicalis by broth microdilution method; method in brief: as §4
Lomentospora prolificans = test: Antimicrobial activity against Scedosporium prolificans by broth microdilution method; method in brief: as §1
[Candida] zeylanoides = Antimicrobial activity against Candida zeylanoides by broth microdilution method; conditions: Dujonia zeylanoides; method in brief: as §4
[5] = tested on: Kazachstania pintolopesii; test: Antimicrobial activity against Candida pintolopesii by broth microdilution method; conditions: Arxiozyma pintolopesii; method in brief: as §4
[Candida] inconspicua = Antimicrobial activity against Candida inconspicua by broth microdilution method; conditions: Pichia inconspicua; method in brief: as §4
Aspergillus ochraceus = test: Antimicrobial activity against Aspergillus ochraceus by broth microdilution method; method in brief: as §2
Yarrowia lipolytica = test: Antimicrobial activity against Yarrowia lipolytica by broth microdilution method
Candida orthopsilosis = test: Antimicrobial activity against Candida orthopsilosis by broth microdilution method; conditions: Lodderomyces orthopsilosis; method in brief: as §4
Aspergillus glaucus = test: Antimicrobial activity against Aspergillus glaucus by broth microdilution method; method in brief: as §2
Ustilago = test: Antimicrobial activity against Ustilago spp by broth microdilution method

CCCCCOc1ccc(-c2cc(-c3ccc(C(=O)N[C@H]4C[C@@H](O)[C@@H](O)NC(=O)[C@@H]5[C@@H](O)[C@@H](C)CN5C(=O)[C@H]([C@H](O)CC(N)=O)NC(=O)[C@H]([C@H](O)[C@@H](O)c5ccc(O)c(OS(=O)(=O)O)c5)NC(=O)[C@@H]5C[C@@H](O)CN5C(=O)[C@H]([C@@H](C)O)NC4=O)cc3)no2)cc1 [MICAFUNGIN] (X1-[Orn(4R-OH,5R-OH)]T[Hyp][hTyr(3S-OH,4S-OH,3'-OSO3H)][Gln(3R-OH)][Pro(3S-OH,4S-Me)]; lactam 1-C)
MIC50 [1]: > 16 µg/mL
MIC90 [1]: > 16 µg/mL
MIC50 (Rhizopus arrhizus): > 16 µg/mL
MIC90 (Rhizopus arrhizus): > 16 µg/mL
MIC50 (Aspergillus sydowii): 0.03 µg/mL (≈ 0.0236 µM)
MIC90 (Aspergillus sydowii): 0.03 µg/mL (≈ 0.0236 µM)
MIC50 (Trichosporon inkin): > 16 µg/mL
MIC90 (Trichosporon inkin): > 16 µg/mL
MIC50 [2]: 0.03 µg/mL (≈ 0.0236 µM)
MIC90 [2]: 0.06 µg/mL (≈ 0.0472 µM)
MIC50 (Geotrichum candidum): > 16 µg/mL
MIC90 (Geotrichum candidum): > 16 µg/mL
MIC50 (Lichtheimia corymbifera): > 16 µg/mL
MIC90 (Lichtheimia corymbifera): > 16 µg/mL
MIC50 [3]: 0.12 µg/mL (≈ 0.0945 µM)
MIC90 [3]: 1 µg/mL (≈ 0.787 µM)
MIC50 (Trichoderma): > 16 µg/mL
MIC90 (Trichoderma): > 16 µg/mL
MIC50 (Fusarium proliferatum): > 16 µg/mL
MIC90 (Fusarium proliferatum): > 16 µg/mL
MIC50 (Trichosporon jirovecii): > 16 µg/mL
MIC90 (Trichosporon jirovecii): > 16 µg/mL
MIC50 (Phialemonium curvatum): > 16 µg/mL
MIC90 (Phialemonium curvatum): > 16 µg/mL
MIC50 (Nakaseomyces glabratus): 0.03 µg/mL (≈ 0.0236 µM)
MIC90 (Nakaseomyces glabratus): 0.03 µg/mL (≈ 0.0236 µM)
MIC50 (Torulaspora delbrueckii): 0.03 µg/mL (≈ 0.0236 µM)
MIC90 (Torulaspora delbrueckii): 0.12 µg/mL (≈ 0.0945 µM)
MIC50 (Penicillium): 0.03 µg/mL (≈ 0.0236 µM)
MIC90 (Penicillium): 0.06 µg/mL (≈ 0.0472 µM)
MIC50 (Candida metapsilosis): 0.03 µg/mL (≈ 0.0236 µM)
MIC90 (Candida metapsilosis): 0.12 µg/mL (≈ 0.0945 µM)
MIC50 (Wickerhamomyces anomalus): 0.03 µg/mL (≈ 0.0236 µM)
MIC90 (Wickerhamomyces anomalus): 0.12 µg/mL (≈ 0.0945 µM)
MIC50 (Candida albicans): 0.03 µg/mL (≈ 0.0236 µM)
MIC90 (Candida albicans): 0.03 µg/mL (≈ 0.0236 µM)
MIC50 (Pichia norvegensis): 0.03 µg/mL (≈ 0.0236 µM)
MIC90 (Pichia norvegensis): 0.12 µg/mL (≈ 0.0945 µM)
MIC50 (Aspergillus fumigatus): 0.03 µg/mL (≈ 0.0236 µM)
MIC90 (Aspergillus fumigatus): 0.03 µg/mL (≈ 0.0236 µM)
MIC50 (Exophiala jeanselmei): 0.03 µg/mL (≈ 0.0236 µM)
MIC90 (Exophiala jeanselmei): 0.06 µg/mL (≈ 0.0472 µM)
MIC50 (Hortaea werneckii): 0.03 µg/mL (≈ 0.0236 µM)
MIC90 (Hortaea werneckii): 0.06 µg/mL (≈ 0.0472 µM)
MIC50 [4]: > 16 µg/mL
MIC90 [4]: > 16 µg/mL
MIC50 (Saccharomyces cerevisiae): 0.03 µg/mL (≈ 0.0236 µM)
MIC90 (Saccharomyces cerevisiae): 0.06 µg/mL (≈ 0.0472 µM)
MIC50 (Acremonium sp.): 0.12 µg/mL (≈ 0.0945 µM)
MIC90 (Acremonium sp.): 0.25 µg/mL (≈ 0.197 µM)
MIC50 (Aspergillus sclerotiorum): 0.06 µg/mL (≈ 0.0472 µM)
MIC90 (Aspergillus sclerotiorum): 0.25 µg/mL (≈ 0.197 µM)
MIC50 (Trichosporon domesticum): > 16 µg/mL
MIC90 (Trichosporon domesticum): > 16 µg/mL
MIC50 (Kluyveromyces marxianus): 0.03 µg/mL (≈ 0.0236 µM)
MIC90 (Kluyveromyces marxianus): 0.03 µg/mL (≈ 0.0236 µM)
MIC50 (Scytalidium hyalinum): 0.03 µg/mL (≈ 0.0236 µM)
MIC90 (Scytalidium hyalinum): 0.06 µg/mL (≈ 0.0472 µM)
MIC50 (Candida tropicalis): 0.03 µg/mL (≈ 0.0236 µM)
MIC90 (Candida tropicalis): 0.03 µg/mL (≈ 0.0236 µM)
MIC50 (Lomentospora prolificans): 8 µg/mL (≈ 6.3 µM)
MIC90 (Lomentospora prolificans): > 16 µg/mL
MIC50 ([Candida] zeylanoides): 0.03 µg/mL (≈ 0.0236 µM)
MIC90 ([Candida] zeylanoides): 0.12 µg/mL (≈ 0.0945 µM)
MIC50 [5]: 0.03 µg/mL (≈ 0.0236 µM)
MIC90 [5]: 0.12 µg/mL (≈ 0.0945 µM)
MIC50 ([Candida] inconspicua): 0.03 µg/mL (≈ 0.0236 µM)
MIC90 ([Candida] inconspicua): 0.12 µg/mL (≈ 0.0945 µM)
MIC50 (Aspergillus ochraceus): 0.06 µg/mL (≈ 0.0472 µM)
MIC90 (Aspergillus ochraceus): 0.25 µg/mL (≈ 0.197 µM)
MIC50 (Yarrowia lipolytica): 0.03 µg/mL (≈ 0.0236 µM)
MIC90 (Yarrowia lipolytica): 1 µg/mL (≈ 0.787 µM)
MIC50 (Candida orthopsilosis): 0.03 µg/mL (≈ 0.0236 µM)
MIC90 (Candida orthopsilosis): 0.12 µg/mL (≈ 0.0945 µM)
MIC50 (Aspergillus glaucus): 0.06 µg/mL (≈ 0.0472 µM)
MIC90 (Aspergillus glaucus): 0.25 µg/mL (≈ 0.197 µM)
MIC50 (Ustilago): > 16 µg/mL
MIC90 (Ustilago): > 16 µg/mL
